Experimental data from publication PMC3149845 (The Journal of neuroscience : the official journal of the …, 2011).

Key:
hTas1R2/smTas1R3 = target: T1, hTas1R2/smTas1R3 (Homo sapiens, UniProt Q8TE23); assay: Ca2+ mobilization, mismatched receptor; type: cell-based, human/squirrel monkey; conditions: aspartame 10mM, neotame 1mM, sucralose 2 mM, D-tryptophan 5mM, sucrose 150mM; vs control / wild type human receptor
T1 sequence (Q8TE23 20-839): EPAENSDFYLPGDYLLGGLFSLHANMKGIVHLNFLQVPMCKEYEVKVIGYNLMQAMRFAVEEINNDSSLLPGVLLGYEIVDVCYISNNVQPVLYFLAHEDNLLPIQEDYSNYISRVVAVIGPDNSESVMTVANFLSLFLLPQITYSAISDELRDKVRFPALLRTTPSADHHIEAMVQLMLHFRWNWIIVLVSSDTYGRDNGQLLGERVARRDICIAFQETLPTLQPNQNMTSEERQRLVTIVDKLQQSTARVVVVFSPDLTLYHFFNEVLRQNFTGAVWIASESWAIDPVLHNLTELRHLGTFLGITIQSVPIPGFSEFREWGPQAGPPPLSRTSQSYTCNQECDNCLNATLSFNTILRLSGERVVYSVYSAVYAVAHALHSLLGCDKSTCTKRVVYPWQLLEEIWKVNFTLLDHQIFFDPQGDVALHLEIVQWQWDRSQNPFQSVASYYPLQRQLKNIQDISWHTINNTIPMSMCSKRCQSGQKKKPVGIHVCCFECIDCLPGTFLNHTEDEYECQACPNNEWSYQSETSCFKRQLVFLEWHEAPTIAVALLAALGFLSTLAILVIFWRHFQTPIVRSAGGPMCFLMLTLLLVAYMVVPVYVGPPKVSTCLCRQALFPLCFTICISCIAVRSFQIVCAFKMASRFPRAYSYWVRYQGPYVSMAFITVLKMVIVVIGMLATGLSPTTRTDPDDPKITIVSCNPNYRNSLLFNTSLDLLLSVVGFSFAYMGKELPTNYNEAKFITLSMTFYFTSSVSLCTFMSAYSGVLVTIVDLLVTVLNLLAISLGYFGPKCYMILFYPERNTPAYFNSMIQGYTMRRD
Procedure, shortened: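 Transfected HEK293E cells (50,000/well; 0.06 μg Tas1R plasmid and 0.06 μg Gα16-gust44 per well) were medium-changed at 20 h, then loaded after 24 h with 3 μM Fluo-4 AM in HBSS/20 mM HEPES for 1 h. Tastant added 30 s into scan; fluorescence (ex 488/em 525 nm) read every 2 s for 150 s. ΔF/F normalized to the hTas1R2/hTas1R3 sucralose response; three independent experiments; unpaired t test.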

smTas1R2/hTas1R3 = target: T2, smTas1R2/hTas1R3 (Saimiri sciureus, UniProt A3QP08); assay: Ca2+ mobilization, mismatched receptor; type: cell-based, human/squirrel monkey; conditions: aspartame 10mM, neotame 1mM, sucralose 2 mM, D-tryptophan 5mM, sucrose 150mM
T2 sequence (A3QP08 20-834): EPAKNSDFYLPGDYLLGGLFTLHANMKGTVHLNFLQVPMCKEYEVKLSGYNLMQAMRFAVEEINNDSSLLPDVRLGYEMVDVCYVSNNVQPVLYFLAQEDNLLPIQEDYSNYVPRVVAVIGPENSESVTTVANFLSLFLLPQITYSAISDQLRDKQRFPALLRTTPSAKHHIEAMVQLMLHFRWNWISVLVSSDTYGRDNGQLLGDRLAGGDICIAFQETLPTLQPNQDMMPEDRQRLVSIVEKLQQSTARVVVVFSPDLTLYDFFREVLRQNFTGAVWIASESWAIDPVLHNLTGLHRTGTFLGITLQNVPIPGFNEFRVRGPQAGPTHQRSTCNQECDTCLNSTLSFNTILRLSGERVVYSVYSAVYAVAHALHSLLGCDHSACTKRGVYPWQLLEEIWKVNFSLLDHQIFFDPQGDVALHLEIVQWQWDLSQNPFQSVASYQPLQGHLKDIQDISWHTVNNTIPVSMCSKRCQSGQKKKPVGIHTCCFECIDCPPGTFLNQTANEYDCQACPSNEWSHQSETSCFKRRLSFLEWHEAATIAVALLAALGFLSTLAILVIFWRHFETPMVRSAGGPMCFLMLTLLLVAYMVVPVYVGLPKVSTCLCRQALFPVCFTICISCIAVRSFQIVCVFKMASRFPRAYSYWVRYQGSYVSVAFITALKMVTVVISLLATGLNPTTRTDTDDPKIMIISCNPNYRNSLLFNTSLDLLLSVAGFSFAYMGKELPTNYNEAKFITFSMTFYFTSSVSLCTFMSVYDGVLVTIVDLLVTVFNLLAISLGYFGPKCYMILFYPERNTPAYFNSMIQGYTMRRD
T2 sequence (Q7RTX0 21-852 partner): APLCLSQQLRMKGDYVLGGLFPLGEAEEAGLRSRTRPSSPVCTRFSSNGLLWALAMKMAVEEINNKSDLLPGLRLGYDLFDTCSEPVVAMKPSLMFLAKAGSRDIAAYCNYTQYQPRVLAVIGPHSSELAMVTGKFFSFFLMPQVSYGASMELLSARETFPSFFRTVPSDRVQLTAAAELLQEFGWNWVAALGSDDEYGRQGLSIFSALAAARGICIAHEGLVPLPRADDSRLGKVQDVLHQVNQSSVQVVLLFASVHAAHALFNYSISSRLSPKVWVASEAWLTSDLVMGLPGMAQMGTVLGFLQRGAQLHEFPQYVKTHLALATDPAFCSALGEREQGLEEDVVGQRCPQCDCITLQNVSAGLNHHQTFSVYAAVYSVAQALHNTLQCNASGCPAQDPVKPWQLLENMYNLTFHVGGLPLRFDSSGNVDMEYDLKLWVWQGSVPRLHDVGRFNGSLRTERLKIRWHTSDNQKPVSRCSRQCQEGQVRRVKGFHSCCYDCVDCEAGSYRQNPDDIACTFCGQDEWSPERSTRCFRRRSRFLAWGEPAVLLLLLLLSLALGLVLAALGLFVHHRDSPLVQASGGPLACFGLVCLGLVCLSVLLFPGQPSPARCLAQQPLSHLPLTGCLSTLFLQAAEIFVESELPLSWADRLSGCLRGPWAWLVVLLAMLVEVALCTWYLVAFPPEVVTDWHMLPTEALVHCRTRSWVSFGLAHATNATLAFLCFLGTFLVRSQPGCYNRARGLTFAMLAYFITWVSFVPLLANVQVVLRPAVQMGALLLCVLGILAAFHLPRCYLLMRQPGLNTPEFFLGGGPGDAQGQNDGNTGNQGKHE
Procedure, shortened: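 HEK293E cells grown at 37°C in Opti-MEM with 5% FBS and seeded at 50,000/well. Cells co-lipofected with Tas1R plasmids and Gα16-gust44 (0.06 μg each per well); medium changed at 20 h, assayed 24 h later. Cells loaded 1 h with Fluo-4 AM in HEPES-buffered HBSS. Tastant added at 30 s; fluorescence (ex 488/em 525 nm) read every 2 s for 150 s more. ΔF/F normalised to human receptor maximal sucralose response; mean ± SEM, three independent experiments.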

For `N[C@H](Cc1c[nH]c2ccccc12)C(=O)O` [D-tryptophan], the “calcium response to sweetener” value (hTas1R2/smTas1R3) was “reduced responses” and the “calcium response to sweetener” value (smTas1R2/hTas1R3) was “remained intact or reduced”.

In the case of `OC[C@H]1O[C@@](CO)(O[C@H]2O[C@H](CO)[C@@H](O)[C@H](O)[C@H]2O)[C@@H](O)[C@@H]1O` [sucrose], the “calcium response to sweetener” value (hTas1R2/smTas1R3) is reported as “reduced responses” and the “calcium response to sweetener” value (smTas1R2/hTas1R3) is reported as “remained intact or reduced”.
